From PubChem BioAssay AID588837 (Broad Institute, 2011)
Activity calls are given as the source filed them. How the calls were made is not given here.

biological target: Scavenger receptor class B member 1 (Mus musculus) (UniProt Q61009); test: inhibitors of C384S mutant SR-BI HDL uptake, late-stage follow-up, mechanism study for SR-BI HDL uptake inhibitor project, C384S mutant cells, scintillation, powder samples (AID 588837); settings: CHO ldlA C384S mSR-BI, [3H]CE-HDL uptake, 2 h; at 1 µM; active compounds read low
In short: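 Test system: CHO cells lacking LDL receptor, overexpressing C384S mutant SR-BI / Also added: [3H]CE-labeled HDL / Incubation: 1 h pretreatment plus 2 h uptake at 37 °C / Technique: scintillation counting of cell-associated tritium label / Measure: specific HDL cholesterol uptake as percent of control / Control set: 40-fold excess unlabeled HDL defining nonspecific background uptake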

Chain of Scavenger receptor class B member 1 (Mus musculus) (Q61009 whole entry C384S): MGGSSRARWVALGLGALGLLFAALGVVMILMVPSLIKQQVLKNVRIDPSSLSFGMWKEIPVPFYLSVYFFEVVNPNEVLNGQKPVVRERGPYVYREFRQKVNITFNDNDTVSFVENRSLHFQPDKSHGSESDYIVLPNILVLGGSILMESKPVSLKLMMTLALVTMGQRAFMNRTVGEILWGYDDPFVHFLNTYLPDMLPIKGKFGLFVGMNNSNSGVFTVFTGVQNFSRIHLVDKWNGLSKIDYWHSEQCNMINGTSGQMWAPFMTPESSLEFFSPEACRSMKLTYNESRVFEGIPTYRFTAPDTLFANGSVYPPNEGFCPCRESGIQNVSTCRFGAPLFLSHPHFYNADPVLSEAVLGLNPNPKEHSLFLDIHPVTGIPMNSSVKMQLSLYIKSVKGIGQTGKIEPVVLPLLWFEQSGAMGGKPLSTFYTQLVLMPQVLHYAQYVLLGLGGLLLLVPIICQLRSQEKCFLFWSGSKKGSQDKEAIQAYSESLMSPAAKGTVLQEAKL

cholesterol uptake	Structure (SMILES)
78.2%	CCOC(=O)N1CCC(NC(=O)c2ccc3c(c2)N(Cc2ccc(F)cc2)CCS3)CC1
88.3%	CCC(=O)N1CCc2cc(-c3csc(NC(=O)c4ccco4)n3)ccc21

The next lines start with the compound.

Structure (SMILES)	cholesterol uptake
O=C(Nc1ccc(Cl)cc1C(=O)c1ccc(Cl)cc1)c1cc(Br)ccc1NS(=O)(=O)c1ccc(Cl)cc1	121% (inactive)
Cc1ccc2oc(-c3cccc(NC(=O)c4cc(-n5cnnc5)ccc4Cl)c3)nc2c1	84.4%
COc1ccc(-c2nnn(CC(=O)N(C3CCCCC3)C(C)C(=O)NC3CCCC3)n2)cc1OC (stereo not given)	89.4%
